In ChEMBL document CHEMBL4354828, “Discovery of Taniborbactam (VNRX-5133): A Broad-Spectrum Serine- and Metallo-β-lactamase Inhibitor for Carbapenem-Resistant Bacterial Infections” (J Med Chem, 2020):
Values after ≈ are worked out from the molar mass of the structure shown.

Legend:
[1] = Inhibition of bacterial OXA-48 using nitrocefin as substrate preincubated for 15 mins followed by susbtrate addition and measured after 10 mins by spectrophotometric method; set-up: species or system Bacteria
[2] = Inhibition of bacterial VIM-2 using nitrocefin as substrate preincubated for 15 mins followed by susbtrate addition and measured after 10 mins by spectrophotometric method; set-up: species or system Bacteria
Summary of the method: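 Purified β-lactamase inhibition. IC50 values are the average of duplicates unless otherwise indicated.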

Klebsiella pneumoniae [3] = assay: Inhibition of VIM-4 in Klebsiella pneumoniae assessed as meropenem antibacterial activity at 4 ug/ml after 16 to 20 hrs by CLSI-based microbroth dilution method (Rvb >= […] ug/ml)
Klebsiella pneumoniae [4] = assay: Inhibition of OXA-48 in Klebsiella pneumoniae assessed as meropenem antibacterial activity at 4 ug/ml after 16 to 20 hrs by CLSI-based microbroth dilution method (Rvb >= […] ug/ml)
[5] = biological target: Beta-lactamase VIM-2 (Pseudomonas aeruginosa) (UniProt Q9K2N0); assay: Inhibition of VIM-2 in Pseudomonas aeruginosa assessed as meropenem antibacterial activity at 4 ug/ml after 16 to 20 hrs by CLSI-based microbroth dilution method (Rvb >= […] ug/ml)
Klebsiella pneumoniae [6] = assay: Inhibition of KPC-2 in Klebsiella pneumoniae assessed as meropenem antibacterial activity at 4 ug/ml after 16 to 20 hrs by CLSI-based microbroth dilution method (Rvb >= […] ug/ml)
[7] = Inhibition of bacterial KPC-2 using imipenem as substrate preincubated for 15 mins followed by susbtrate addition and measured after 10 mins by spectrophotometric method; set-up: species or system Bacteria
[8] = Inhibition of bacterial AmpC using nitrocefin as substrate preincubated for 15 mins followed by susbtrate addition and measured after 10 mins by spectrophotometric method; set-up: species or system Bacteria

| Compound | IC50 [1] | IC50 [2] | MIC (Klebsiella pneumoniae [3]) | MIC (Klebsiella pneumoniae [4]) | MIC [5] | MIC (Klebsiella pneumoniae [6]) | IC50 [7] | IC50 [8] |
| --- | --- | --- | --- | --- | --- | --- | --- | --- |
| NCC(=O)N[C@H]1CC[C@H](CC(=O)N[C@H]2Cc3cccc(C(=O)O)c3OB2O)CC1 | 355 nM | 594 nM | 8 µg/mL (≈ 19.8 µM) | 8 µg/mL (≈ 19.8 µM) | 8 µg/mL (≈ 19.8 µM) | 2 µg/mL (≈ 4.96 µM) | 34 nM | 6 nM |
| NCCCN[C@H]1CC[C@H](CC(=O)N[C@H]2Cc3cccc(C(=O)O)c3OB2O)CC1 | 664 nM | 82 nM | 4 µg/mL (≈ 9.92 µM) | 8 µg/mL (≈ 19.8 µM) | 0.25 µg/mL (≈ 0.62 µM) | 0.5 µg/mL (≈ 1.24 µM) | 70 nM | 5 nM |
| O=C(C[C@H]1CC[C@H](NCCO)CC1)N[C@H]1Cc2cccc(C(=O)O)c2OB1O | 7550 nM | 1400 nM | 0.5 µg/mL (≈ 1.28 µM) | 2 µg/mL (≈ 5.12 µM) | 4 µg/mL (≈ 10.2 µM) | 2 µg/mL (≈ 5.12 µM) | 17 nM | 10 nM |
| CNCCN[C@H]1CC[C@H](CC(=O)N[C@H]2Cc3cccc(C(=O)O)c3OB2O)CC1 | 579 nM | 2 nM | 0.5 µg/mL (≈ 1.24 µM) | 2 µg/mL (≈ 4.96 µM) |  | 0.5 µg/mL (≈ 1.24 µM) | 12 nM | 11 nM |
| N=C(N)NCCN[C@H]1CC[C@H](CC(=O)N[C@H]2Cc3cccc(C(=O)O)c3OB2O)CC1 | 1590 nM | 86 nM | 0.06 µg/mL (≈ 0.139 µM) | 2 µg/mL (≈ 4.64 µM) | 0.5 µg/mL (≈ 1.16 µM) | 1 µg/mL (≈ 2.32 µM) | 27 nM | 6 nM |
| NCCNc1ccc(CC(=O)N[C@H]2Cc3cccc(C(=O)O)c3OB2O)cc1 | 288 nM | 491 nM | 8 µg/mL (≈ 20.9 µM) | 1 µg/mL (≈ 2.61 µM) | 0.5 µg/mL (≈ 1.3 µM) | 1 µg/mL (≈ 2.61 µM) | 22 nM | 5 nM |
| O=C(C[C@H]1CC[C@H](N2CCNCC2)CC1)N[C@H]1Cc2cccc(C(=O)O)c2OB1O | 1520 nM | 1500 nM | 32 µg/mL (≈ 77.1 µM) | 16 µg/mL (≈ 38.5 µM) | 16 µg/mL (≈ 38.5 µM) | 4 µg/mL (≈ 9.63 µM) | 20 nM | 3 nM |
| CS(=O)(=O)NCCN[C@H]1CC[C@H](CC(=O)N[C@H]2Cc3cccc(C(=O)O)c3OB2O)CC1 | 499 nM | 110 nM | 8 µg/mL (≈ 17.1 µM) | 8 µg/mL (≈ 17.1 µM) | 16 µg/mL (≈ 34.2 µM) | 4 µg/mL (≈ 8.56 µM) | 17 nM | 6 nM |
